Data on two compounds can be found in ChEMBL document CHEMBL3044661, “Antifungal clerodane diterpenes from Macaranga monandra (L) Muell. et Arg. (Euphorbiaceae)” (J Agric Food Chem, 2003).

Calls of active or inactive are those of the source. The calls are words filed in the database; no cut-off is given here.

Data set [1] has as its system Fusarium oxysporum. In words: Growth inhibition of Fusarium oxysporum at < / = 30 uM after 48 to 72 hr by microtiter assay. The format is functional, organism-based. Summed up: (§1)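 96-well broth microassay. Conidia came from 7–10-day PDA cultures, were filtered through miracloth and set photometrically (625 nm %T curve) to 1.0×10^6 conidia/mL. Final doses were 0.3, 3.0 and 30.0 µM, in duplicate. Plates ran at 24 ± 1 °C with a 12-h photoperiod. A620 was read at 48 and 72 h. Percent inhibition (n = 4) was taken relative to untreated growth controls (n = 32). Split-plot design, replicated twice in time.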

Data set [2] has as its system Colletotrichum gloeosporioides. The experiment in a line: Antifungal activity against Colletotrichum gloeosporioides assessed as zone of inhibition at 100 ug/ml after 4 days by TLC bioautographic analysis. The format is functional. As to conditions: 96 h, read-out: IZ. Summed up:
(§2)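 TLC bioautography on silica gel GF plates with fluorescent indicator. Compounds were spotted in a dose series at final 3.12–100 µg/mL. Plates were sprayed three times with conidia at final 3.0×10^5 conidia/mL in potato-dextrose broth with 0.1% Tween-80, then held in a moisture chamber at 24 ± 1 °C with a 12-h photoperiod. Inhibition zones (mm) were read at 4 d and reported as mean ± SD.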

In data set [3] the test system is Diaporthe ampelina. In words: Growth inhibition of Diaporthe ampelina at 30 uM after 120 hr by microtiter assay. The class given is functional. Particulars: read-out: GI. Summed up: (§3)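 96-well broth microassay against Phomopsis viticola or P. obscurans. Conidial inoculum was filtered and photometrically set to 1.0×10^6 conidia/mL. Final doses were 0.3, 3.0 and 30.0 µM, in duplicate. Incubation was at 24 ± 1 °C with a 12-h photoperiod, and A620 was recorded at 120 h. Mean percent inhibition (n = 4) was taken against untreated positive controls (n = 32). Split-plot design, replicated twice in time.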

For data set [4], the system named is Phomopsis obscurans. The experiment in a line: Growth inhibition of Phomopsis obscurans at 30 uM after 120 hr by microtiter assay. The class given is functional. As to conditions: Paraphomopsis obscurans, read-out: GI. Put shortly:
as §3

For data set [5], the system named is Colletotrichum fragariae. In words: Growth inhibition of Colletotrichum fragariae at < / = 30 uM after 72 hr by microtiter assay. The class given is functional, organism-based. Summed up:
as §1

Data set [6] has as its system Colletotrichum gloeosporioides. In words: Growth stimulation of Colletotrichum gloeosporioides at low concentration by microtiter assay. The class given is organism-based. Particulars: in vivo. Put shortly: as §1
Data set [7] relates to Colletotrichum fragariae. The experiment in a line: Antifungal activity against Colletotrichum fragariae assessed as zone of inhibition at 100 ug/ml after 4 days by TLC bioautographic analysis. Particulars: 96 h, read-out: IZ. The format is functional. Summed up: as §2
The test system of data set [8] is Phomopsis obscurans. In words: Growth stimulation of Phomopsis obscurans at low concentration by microtiter assay. The class given is organism-based. Particulars: paraphomopsis obscurans, in vivo. Put shortly:
as §3

For data set [9], the system named is Colletotrichum gloeosporioides. In words: Growth inhibition of Colletotrichum gloeosporioides at < / = 30 uM after 48 to 72 hr by microtiter assay. The class given is functional, organism-based. Put shortly:
as §1

Data set [10] relates to Colletotrichum acutatum. The experiment in a line: Growth stimulation of Colletotrichum acutatum at low concentration by microtiter assay. The class given is organism-based. Particulars: in vivo. Summed up: as §1
Data set [11] deals with Botrytis cinerea. In words: Growth inhibition of Botryotinia fuckeliana at 30 uM after 48 hr by microtiter assay. The format is functional. Particulars: read-out: GI. Put shortly:
as §1

In data set [12] the test system is Colletotrichum fragariae. In words: Antifungal activity against Colletotrichum fragariae assessed as zone of inhibition at 25 ug/ml after 4 days by TLC bioautographic analysis. The format is functional. Particulars: 96 h, read-out: IZ. Put shortly:
as §2

In data set [13] the test system is Colletotrichum acutatum. The experiment in a line: Growth inhibition of Colletotrichum acutatum at < / = 30 uM after 48 to 72 hr by microtiter assay. The class given is functional, organism-based. Summed up: as §1
For data set [14], the system named is Colletotrichum fragariae. In words: Antifungal activity against Colletotrichum fragariae assessed as zone of inhibition at 50 ug/ml after 4 days by TLC bioautographic analysis. The format is functional. As to conditions: 96 h, read-out: IZ. Put shortly: as §2

As to `CC1=CC(=O)C[C@@H]2[C@@](C)(CC/C(C)=C/C(=O)O)[C@H](C)CC[C@@]12C` [2-OXO-KOLAVENIC ACID], the “growth inhibition (GI)” value in data set [1], in data set [5], in data set [9] and in data set [13] was “inactive” throughout. In addition, the zone of inhibition at 100 µg/mL was 0 mm in data set [2] and 8 mm in [7]. In addition, the results for the inhibition of growth at 30 µM in data set [3], in data set [4] and in [11] were 46%, 8% and 23%, respectively. For the same compound, the Activity result was “Dose-dependent effect and tde” in [6]; “Dose-dependent effect and tde” in [8]; “Dose-dependent effect and tde” in data set [10]. Further, in [12], the zone of inhibition at 25 µg/mL was determined as 6 mm. Moreover, in data set [14], the zone of inhibition at 50 µg/mL amounted to 8 mm.

As for `CC1=CCC[C@@H]2[C@@](C)(CC/C(C)=C/C(=O)O)[C@H](C)CC[C@@]12C` [KOLAVENIC ACID], the “growth inhibition (GI)” value in [1], in data set [5], in data set [9] and in data set [13] was “inactive” each time. Further, the figures for the zone of inhibition at 100 µg/mL in [2] and in data set [7] were 9.5 mm and 9 mm, respectively. Moreover, the figures for the inhibition of growth at 30 µM in data set [3], in data set [4] and in data set [11] were 50%, 26% and 23%, respectively. In addition, the Activity result was “Dose-dependent effect and tde” in [6]; “Dose-dependent effect and tde” in data set [8]; “Dose-dependent effect and tde” in data set [10]. In [12], the zone of inhibition at 25 µg/mL stood at 5 mm. Besides, the zone of inhibition at 50 µg/mL in [14] is 8.5 mm.
